Measured values from ChEMBL document CHEMBL4665637, “Inhibition of diverse opportunistic viruses by structurally optimized retrograde trafficking inhibitors” (Bioorg Med Chem, 2019).
The source made the active and inactive calls. The calls are words filed in the database; no cut-off is given here.

How the values were obtained:
Human betaherpesvirus 5 [1] = test: Antiviral activity against HCMV TB40/E infected in human NHDF cells assessed as reduction in infectious virus titer compound added 2 hpi and measured after 96 hpi by inverted microscopic analysis; settings: Human betaherpesvirus 5, TB40/E
NHDF [2] = test: Inhibition of retrograde transport in NHDF cells assessed as displacement of STX5 from golgi apparatus at 10 uM by immunofluorescence analysis; type: functional, cell-based; settings: Homo sapiens
In short: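 HDFs exposed to 10 µM compound or DMSO vehicle, fixed in 2% paraformaldehyde for 15 min at room temperature. Blocked in PBS with 10% human serum, 0.5% Tween-20 and 5% glycine, permeabilized with 0.1% Triton X-100. Stained for STX5 and for the Golgi marker p115, DAPI mounting, imaged by confocal microscopy.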

Human betaherpesvirus 5 [3] = test: Antiviral activity against HCMV infected in human ARPE-19 cells at 7.5 uM measured after 3 days post infection; type: functional, cell-based
In short: (§1)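 ARPE-19 cells infected with GFP-expressing HCMV and treated with compound at 7.5 µM. Images taken 3 and 6 days post infection, and area of infection calculated from GFP signal. Average of 3 distinct experiments.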

Human betaherpesvirus 5 [4] = test: Antiviral activity against HCMV infected in human ARPE-19 cells at 7.5 uM measured after 6 days post infection; type: functional, cell-based
In short: as §1

NHDF [5] = test: Cytotoxicity in human NHDF cells assessed as cell viability at 10 uM incubated for 96 hrs by CellTiter-Glo Luminescent assay; type: cell-based
In short: (§2)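 Cells in 96-well plates exposed to DMSO or compound at 100 nM or 10 µM for 96 h. Medium then replaced with fresh medium. XTT read as absorbance after 2 h at 37°C with activating reagent; CellTiter-Glo (ATP) read as luminescence. Average of three independent experiments.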

ARPE-19 [6] = test: Cytotoxicity in human ARPE-19 cells assessed as cell viability at 10 uM incubated for 96 hrs by CellTiter-Glo Luminescent assay; type: cell-based; settings: arpe-19, 96 h
In short: as §2

Vero [7] = test: Cytotoxicity in African green monkey VERO cells assessed as cell viability at 10 uM incubated for 96 hrs by CellTiter-Glo Luminescent assay; type: cell-based; settings: chlorocebus sabaeus, dose […]
In short: as §2

[8] = Cytotoxicity in mouse BALB/3T3 clone A31 cells assessed as cell viability at 10 uM incubated for 96 hrs by CellTiter-Glo Luminescent assay; type: cell-based; settings: balb/3t3 clone a31, 96 h
In short: as §2

NHDF [9] = test: Cytotoxicity in human NHDF cells assessed as cell viability at 10 uM incubated for 96 hrs by XTT Assay; type: cell-based
In short: as §2

ARPE-19 [10] = test: Cytotoxicity in human ARPE-19 cells assessed as cell viability at 10 uM incubated for 96 hrs by XTT Assay; type: cell-based; settings: arpe-19, 96 h
In short: as §2

Vero [11] = test: Cytotoxicity in African green monkey VERO cells assessed as cell viability at 10 uM incubated for 96 hrs by XTT Assay; type: cell-based; settings: chlorocebus sabaeus
In short: as §2

[12] = Cytotoxicity in mouse BALB/3T3 clone A31 cells assessed as cell viability at 10 uM incubated for 96 hrs by XTT Assay; type: cell-based; settings: balb/3t3 clone a31, 96 h
In short: as §2

BALB/3T3 clone A31 [13] = test: Antiviral activity against mouse polyomavirus A2 strain infected in BALB.3T3 clone A31 cells assessed as viral RNA at 100 nM measured after 24 hpi by RT-PCR analysis; type: functional, cell-based; settings: Murine polyomavirus
In short: (§3)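 A31 cells in 10% FBS DMEM infected with MuPyV A2 at MOI 1 for 1.5 h at 37°C. Cells washed twice, then exposed to compound (100 nM, 1.0 µM or 10 µM) for 24 h. Total RNA extracted and 2 µg converted to cDNA. LT mRNA measured by qPCR, normalized to TBP and to untreated cells. Two independent experiments, n=4 per condition, mean ± SD, 2-way ANOVA.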

BALB/3T3 clone A31 [14] = test: Antiviral activity against mouse polyomavirus A2 strain infected in BALB.3T3 clone A31 cells assessed as viral RNA at 1 to 10 uM measured after 24 hpi by RT-PCR analysis; type: functional, cell-based; settings: Murine polyomavirus
In short: as §3

NHDF [15] = test: Cytotoxicity in human NHDF cells assessed as cell viability at 100 nM incubated for 96 hrs by CellTiter-Glo Luminescent assay; type: cell-based; settings: 0.1 µM
In short: as §2

ARPE-19 [16] = test: Cytotoxicity in human ARPE-19 cells assessed as cell viability at 100 nM incubated for 96 hrs by CellTiter-Glo Luminescent assay; type: cell-based; settings: arpe-19, 96 h, 0.1 µM
In short: as §2

Vero [17] = test: Cytotoxicity in African green monkey VERO cells assessed as cell viability at 100 nM incubated for 96 hrs by CellTiter-Glo Luminescent assay; type: cell-based; settings: chlorocebus sabaeus, 0.1 µM
In short: as §2

[18] = Cytotoxicity in mouse BALB/3T3 clone A31 cells assessed as cell viability at 100 nM incubated for 96 hrs by CellTiter-Glo Luminescent assay; type: cell-based; settings: balb/3t3 clone a31, 96 h, 0.1 µM
In short: as §2

NHDF [19] = test: Cytotoxicity in human NHDF cells assessed as cell viability at 100 nM incubated for 96 hrs by XTT Assay; type: cell-based; settings: 0.1 µM
In short: as §2

ARPE-19 [20] = test: Cytotoxicity in human ARPE-19 cells assessed as cell viability at 100 nM incubated for 96 hrs by XTT Assay; type: cell-based; settings: arpe-19, 96 h, 0.1 µM
In short: as §2

Vero [21] = test: Cytotoxicity in African green monkey VERO cells assessed as cell viability at 100 nM incubated for 96 hrs by XTT Assay; type: cell-based; settings: chlorocebus sabaeus, 0.1 µM
In short: as §2

[22] = Cytotoxicity in mouse BALB/3T3 clone A31 cells assessed as cell viability at 100 nM incubated for 96 hrs by XTT Assay; type: cell-based; settings: balb/3t3 clone a31, 96 h, 0.1 µM
In short: as §2

Human betaherpesvirus 5 [23] = test: Antiviral activity against HCMV TB40/E infected in human assessed as reduction in infectious virus titer at 10 uM compound added 2 hpi and measured after 96 hpi by inverted microscopic analysis
BALB/3T3 clone A31 [24] = test: Antiviral activity against mouse polyomavirus A2 strain infected in BALB.3T3 clone A31 cells assessed as viral RNA at 100 nM to 10 uM measured after 24 hpi by RT-PCR analysis; type: functional, cell-based; settings: Murine polyomavirus, dose microM 0.1-10
In short: as §3

## Cc1nc(-c2ccc(C3N(C)c4ccc(F)cc4C(=O)N3c3ccccc3)s2)cs1 (stereo not drawn)
Human betaherpesvirus 5 [1]
  IC50: 25 nM

## Cc1nc(-c2ccc(C3Nc4ccc(C#N)cc4C(=O)N3c3ccccc3)s2)cs1 (stereo not drawn)
NHDF [2]
  STX5 displacement from Golgi (active/inactive call): Active
Human betaherpesvirus 5 [3]
  Activity: Active
Human betaherpesvirus 5 [4]
  Activity: Active
NHDF [5]
  Activity: Toxic
ARPE-19 [6]
  Activity: Toxic
Vero [7]
  Activity: Toxic
[8]
  Activity: Toxic
NHDF [9]
  Activity: Toxic
ARPE-19 [10]
  Activity: Toxic
Vero [11]
  Activity: Toxic
[12]
  Activity: Toxic
BALB/3T3 clone A31 [13]
  Activity: inactive
BALB/3T3 clone A31 [14]
  Activity: Active
NHDF [15]
  Activity: Non-Toxic
ARPE-19 [16]
  Activity: Non-Toxic
Vero [17]
  Activity: Non-Toxic
[18]
  Activity: Non-Toxic
NHDF [19]
  Activity: Non-Toxic
ARPE-19 [20]
  Activity: Non-Toxic
Vero [21]
  Activity: Non-Toxic
[22]
  Activity: Non-Toxic
Human betaherpesvirus 5 [23]
  Activity: Active
Human betaherpesvirus 5 [1]
  IC50: 96.3 nM

## Cc1nc(-c2ccc(C3N(C)c4ccccc4C(=O)N3c3ccccc3)s2)cs1 (stereo not drawn)
Human betaherpesvirus 5 [1]
  IC50: 386 nM

## Cc1nc(-c2ccc(C3N(C)c4ccc(C#N)cc4C(=O)N3c3ccccc3)s2)cs1 (stereo not drawn)
NHDF [2]
  STX5 displacement from Golgi (active/inactive call): Active
Human betaherpesvirus 5 [3]
  Activity: Active
Human betaherpesvirus 5 [4]
  Activity: Active
NHDF [5]
  Activity: Toxic
ARPE-19 [6]
  Activity: Toxic
Vero [7]
  Activity: Toxic
[8]
  Activity: Toxic
BALB/3T3 clone A31 [24]
  Activity: Active
NHDF [15]
  Activity: Non-Toxic
ARPE-19 [16]
  Activity: Non-Toxic
Vero [17]
  Activity: Non-Toxic
[18]
  Activity: Non-Toxic
NHDF [19]
  Activity: Non-Toxic
ARPE-19 [20]
  Activity: Non-Toxic
Vero [21]
  Activity: Non-Toxic
[22]
  Activity: Non-Toxic
Human betaherpesvirus 5 [23]
  Activity: Active
Human betaherpesvirus 5 [1]
  IC50: 34.1 nM

## Cc1nc(-c2ccc(C3N(C)c4ccc([N+](=O)[O-])cc4C(=O)N3c3ccccc3)s2)cs1 (stereo not drawn)
NHDF [2]
  STX5 displacement from Golgi (active/inactive call): Active
Human betaherpesvirus 5 [3]
  Activity: Active
Human betaherpesvirus 5 [4]
  Activity: Active
NHDF [5]
  Activity: Toxic
ARPE-19 [6]
  Activity: Toxic
Vero [7]
  Activity: Toxic
[8]
  Activity: Toxic
NHDF [9]
  Activity: Toxic
ARPE-19 [10]
  Activity: Toxic
Vero [11]
  Activity: Toxic
[12]
  Activity: Toxic
BALB/3T3 clone A31 [24]
  Activity: Active
NHDF [15]
  Activity: Non-Toxic
ARPE-19 [16]
  Activity: Non-Toxic
Vero [17]
  Activity: Non-Toxic
[18]
  Activity: Non-Toxic
NHDF [19]
  Activity: Non-Toxic
ARPE-19 [20]
  Activity: Non-Toxic
Vero [21]
  Activity: Non-Toxic
[22]
  Activity: Non-Toxic
Human betaherpesvirus 5 [23]
  Activity: Active
Human betaherpesvirus 5 [1]
  IC50: 21.3 nM

## Cc1nc(-c2ccc(C3Nc4ccc([N+](=O)[O-])cc4C(=O)N3c3ccccc3)s2)cs1 (stereo not drawn)
NHDF [2]
  STX5 displacement from Golgi (active/inactive call): Active
Human betaherpesvirus 5 [3]
  Activity: Active
Human betaherpesvirus 5 [4]
  Activity: Active
NHDF [5]
  Activity: Toxic
ARPE-19 [6]
  Activity: Toxic
Vero [7]
  Activity: Toxic
[8]
  Activity: Toxic
NHDF [9]
  Activity: Toxic
ARPE-19 [10]
  Activity: Toxic
Vero [11]
  Activity: Toxic
[12]
  Activity: Toxic
BALB/3T3 clone A31 [13]
  Activity: inactive
BALB/3T3 clone A31 [14]
  Activity: Active
NHDF [15]
  Activity: Non-Toxic
ARPE-19 [16]
  Activity: Non-Toxic
Vero [17]
  Activity: Non-Toxic
[18]
  Activity: Non-Toxic
NHDF [19]
  Activity: Non-Toxic
ARPE-19 [20]
  Activity: Non-Toxic
Vero [21]
  Activity: Non-Toxic
[22]
  Activity: Non-Toxic
Human betaherpesvirus 5 [23]
  Activity: Active
Human betaherpesvirus 5 [1]
  IC50: 90.5 nM
